This note sets out measurements from ChEMBL document CHEMBL1126240, “Structure-activity relationship studies of central nervous system agents. 5. Effect of the hydrocarbon chain on the affinity of 4-substituted 1-(3-chlorophenyl)piperazines for 5-HT1A receptor site” (J Med Chem, 1992).

The nature of data set [1]: Compound was evaluated for the Ionization constants at 37 degree Centigrade pKa2. In kind it is physicochemical. The note with it: read-out: pKa2. Summed up:
(§1)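 Potentiometric titration at 37 °C; pKa values fitted to the titration data by nonlinear regression.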

For data set [2], the target named is T1, 5-hydroxytryptamine receptor 1A (Rattus norvegicus) (UniProt P19327).
T1 sequence (whole entry): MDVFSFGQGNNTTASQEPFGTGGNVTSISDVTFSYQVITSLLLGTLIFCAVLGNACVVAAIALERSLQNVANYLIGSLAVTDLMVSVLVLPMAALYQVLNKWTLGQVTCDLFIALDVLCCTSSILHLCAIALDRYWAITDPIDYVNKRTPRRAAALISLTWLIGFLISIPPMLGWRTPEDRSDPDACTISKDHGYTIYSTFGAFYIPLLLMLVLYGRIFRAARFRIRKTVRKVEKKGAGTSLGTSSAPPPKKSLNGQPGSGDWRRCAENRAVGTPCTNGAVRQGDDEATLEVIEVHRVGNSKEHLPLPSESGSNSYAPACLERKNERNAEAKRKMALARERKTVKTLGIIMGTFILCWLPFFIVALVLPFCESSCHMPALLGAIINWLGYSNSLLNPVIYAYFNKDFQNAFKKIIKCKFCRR
Description: Ability to displace the protonated form of [3H]8-hydroxy-2-(di-n-propylamino)tetralin binding from labeled 5-hydroxytryptamine 1A receptor site in rat brain hippocampus. The data set is classed as tissue-based. A digest of the protocol:
(§2)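 Radioligand displacement in rat hippocampal tissue using [³H]-8-OH-DPAT as ligand, following a previously published protocol; affinity given as Ki for the protonated (AH+) species.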

The nature of data set [3]: Compound was evaluated for the Ionization constants at 37 degree Celsius pKa1. The data set is classed as physicochemical. The settings on record: read-out: pKa1. Summed up:
as §1

The nature of data set [4]: % ionization at the pH 7.4 at 37 degree Centigrade. The data set is classed as ADME. A digest of the protocol: (§3)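 Fraction ionized calculated from eq 1 using pKa2 measured by potentiometric titration at 37 °C, for pH 7.4 and 37 °C.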
The target of data set [5] is T2, 5-hydroxytryptamine receptor 1A (Rattus norvegicus, UniProt P19327).
T2 sequence (P19327 whole entry): T1 sequence (whole entry)
Description: In vitro ability to displace [3H]8-hydroxy-2-(di-n-propylamino) tetralin binding from 5-hydroxytryptamine 1A receptor site in rat brain hippocampus. In kind it is tissue-based.

The target of data set [6] is T1, 5-hydroxytryptamine receptor 1A (Rattus norvegicus). The settings on record: Hippocampus.
Data set [7] has the same target. In words: Compound was evaluated for its ability to displace the protonated form of [3H]8-hydroxy-2-(di-n-propylamino)tetralin binding from labeled 5-HT 1A receptor site. A digest of the protocol:
as §2

Data set [8] is described as follows: Compound was evaluated for the percentage ionization at the pH 7.4 at 37 degree Centigrade. In kind it is ADME. A digest of the protocol: as §3

Consider `CCN1CCN(c2cccc(Cl)c2)CC1`, for which the values for the pKa in data set [1] and in data set [3] were 7.89 and 2.48, respectively. The KiAH in data set [2] worked out at 166 nM. The Ionization in data set [4] came out at 75.5%. Further, the Ki (usually a measure of affinity in units of concentration, obtained from inhibition or displacement) in data set [5] was 220 nM.

For `Clc1cccc(N2CC[N+]3(CCCC3)CC2)c1`, in data set [5], the Ki worked out at 7220 nM.

`CCCN1CCN(c2cccc(Cl)c2)CC1`: the values for the pKa in data set [1] and in data set [3] were 7.07 and 2.39, respectively. This compound gave a KiAH in data set [2] of 38.9 nM. Moreover, the Ionization in data set [4] was determined as 31.9%. Affinity in data set [5] was put at a Ki of 122 nM.

Regarding `CC(=O)N1CCN(c2cccc(Cl)c2)CC1`, the Ki in data set [5] was greater than 100000 nM.

For the compound `Clc1cccc(N2CCOCC2)c1`, in data set [3], the pKa worked out at 2.33. This compound also registered a Ki in data set [5] greater than 100000 nM.

On to `CC1(C)CC(=O)N(CCCCN2CCN(c3ncccn3)CC2)C(=O)C1` [GEPIRONE], for which the pKa in data set [1] is 7.64. Moreover, the KiAH in data set [2] turned out to be 20.2 nM. In addition, in data set [4], the Ionization worked out at 63.5%.

In turn, `CC(C)C(=O)N1CCN(c2cccc(Cl)c2)CC1` gave a Ki in data set [5] greater than 100000 nM.

Consider `CCCCN1CCN(c2cccc(Cl)c2)CC1`, for which the results for the pKa in data set [1] and in data set [3] were 6.7 and 2.43, respectively. Also, the KiAH in data set [2] was found to be 3.06 nM. The same compound registered an Ionization in data set [4] of 16.6%. Further, the affinity in data set [5], expressed as Ki, was 18.4 nM.

On to `OCCN1CCN(c2cccc(Cl)c2)CC1`, for which the pKa in data set [1] was 6.92. For the same compound, in data set [2], the KiAH stood at 50.3 nM. In data set [4], this compound yielded an Ionization of 24.9%. For the same compound, the Ki in data set [5] stood at 202 nM.

In the case of `CCCCCN1CCN(c2cccc(Cl)c2)CC1`, the pKa is 6.13 in data set [1] and 2.46 in data set [3]. Also, the KiAH in data set [2] turned out to be 0.282 nM. The same compound gave an Ionization in data set [4] of 5.1%. In data set [5], this compound had a Ki of 5.54 nM.

Consider `CN1CCN(c2cccc(Cl)c2)CC1`, for which the pKa in data set [1] was determined as 8.27; in data set [3], 2.82. Moreover, in data set [2], the KiAH was found to be 134 nM. In data set [4], this compound had an Ionization of 88.1%. In data set [5], this compound gave a Ki of 152 nM.

`O=C1c2ccccc2S(=O)(=O)N1CCCCN1CCN(c2ncccn2)CC1` [IPSAPIRONE] registered a KiAH in data set [6] of 0.024 nM. Further, in data set [1], the pKa stood at 5.25. In data set [4], this compound registered an Ionization of 0.7%. For the same compound, in data set [5], affinity was put at a Ki of 3.4 nM.

On to `CCCC(=O)N1CCN(c2cccc(Cl)c2)CC1`, for which the affinity in data set [5] corresponds to a Ki of 49000 nM.

For `Clc1cccc(N2CCNCC2)c1` [CHLOROPHENYLPIPERAZINE], the pKa in data set [1] was found to be 8.42. The compound further gave a KiAH in data set [2] of 131 nM. Moreover, the Ionization in data set [4] was found to be 91.3%. The compound further yielded a Ki in data set [5] of 143 nM.

For `CCCCCCN1CCN(c2cccc(Cl)c2)CC1`, the pKa in data set [1] was 5.49; in data set [3] it was 2.57. In data set [2], this compound yielded a KiAH of 0.032 nM. Also, the Ionization in data set [4] was determined as 1.2%. This compound registered a Ki in data set [5] of 2.67 nM.

As for `O=C(c1ccccc1)N1CCN(c2cccc(Cl)c2)CC1`, in data set [5], the Ki is greater than 100000 nM.

As for `CC(C)N1CCN(c2cccc(Cl)c2)CC1`, the pKa was determined as 7.65 in data set [1] and 2.37 in data set [3]. In data set [2], the KiAH is 102 nM. In data set [4], this compound came in with an Ionization of 64%. Moreover, in data set [5], the affinity corresponds to a Ki of 159 nM.

Consider `O=C(Cc1ccccc1)N1CCN(c2cccc(Cl)c2)CC1`, for which, in data set [5], the Ki amounted to 14800 nM.

Regarding `C=CCN1CCN(c2cccc(Cl)c2)CC1`, the figures for the pKa in data set [1] and in data set [3] were 7.08 and 2.94, respectively. This compound also had a KiAH in data set [2] of 81.2 nM. The compound further registered an Ionization in data set [4] of 32.4%. Besides, in data set [5], the Ki is 251 nM.

Consider `Clc1cccc(N2CCN(Cc3ccccc3)CC2)c1`, for which the pKa in data set [1] stood at 4.39. Moreover, the KiAH in data set [2] is 0.166 nM. Also, in data set [4], the Ionization was 0.1%. The compound also showed a Ki in data set [5] of 166 nM.

In data set [7], `CCCN(CCC)C1CCc2cccc(O)c2C1` (stereo unspecified) [8-OH-DPAT] displayed a KiAH of 1.16 nM. The pKa in data set [1] was determined as 8.02. In data set [8], this compound showed an Ionization of 80.6%.

In the case of `CCC(C)N1CCN(c2cccc(Cl)c2)CC1` (stereo unspecified), the pKa is 6.84 in data set [1] and 2.32 in data set [3]. In addition, the KiAH in data set [2] turned out to be 27.4 nM. This compound yielded an Ionization in data set [4] of 21.6%. The same compound yielded a Ki in data set [5] of 127 nM.

In turn, `CCC(=O)N1CCN(c2cccc(Cl)c2)CC1` returned a Ki in data set [5] of 30800 nM. This lies in the double-digit micromolar range.
